Active and inactive are the calls of the source. No cut-off for these calls is given here.
Tests used:
[1] = system: Acinetobacter baumannii; experiment: Bactericidal activity against Acinetobacter baumannii isolate 3 with AMP-AMC-CFZ-CIP-IPM-SXT-TET-TOB resistance phenotype assessed as concentration required for >= 3 log10 CFU/ml reduction in viable bacteria in 20% heat-inactivated human serum after 1.5 hrs by liquid microdilution assay; format: functional
In short: (§1)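 The buffer microdilution kill assay (1 × 10^7 CFU/ml mid-log cells, 10 μl in 100 μl, 37°C, 1.5 h, CFU on tryptone soy agar after 24 h) with serum added to 20% or 40% final. Serum was pooled from five healthy donors, clotted at room temperature, spun at 300 × g and heat-inactivated at 56°C for 30 min.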

[2] = system: Pseudomonas aeruginosa; experiment: Antimicrobial activity against Pseudomonas aeruginosa isolate 1 with AMP-CFZ-CIP-CTX-CXM-GEN-LVX-SXT-TET resistance phenotype at bactericidal concentration after 30 mins by time kill assay; format: functional, organism-based
In short: (§2)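 Time-kill in 10 mM sodium phosphate buffer, pH 7.4: 1 × 10^7 CFU/ml mid-log clinical isolate (10 μl) exposed at 37°C to peptide at the 1.5-h bactericidal concentration or twofold that, in 100 μl. Samples taken from 2 min onward, plated on tryptone soy agar, CFU counted after 24 h at 37°C. Killing taken as ≥3 log10 CFU/ml drop.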

[3] = system: Enterococcus faecium; experiment: Bactericidal activity against Enterococcus faecium isolate 3 with AMP-CIP-CTX-ERY-GEN-LVX-SXT-TEC-VAN resistance phenotype assessed as concentration required for >= 3 log10 CFU/ml reduction in viable bacteria in 20% heat-inactivated human serum after 1.5 hrs by liquid microdilution assay; format: functional; in short: as §1
[4] = system: Stenotrophomonas maltophilia; experiment: Antimicrobial activity against Stenotrophomonas maltophilia isolate 2 with AMK-CIP-CTX-IPM-MEM-SAM-TZP resistance phenotype assessed as assessed as time to kill at twofold bactericidal concentration; format: functional; in short: as §2
[5] = system: Acinetobacter baumannii; experiment: Antimicrobial activity against Acinetobacter baumannii isolate 3 with AMP-AMC-CFZ-CIP-IPM-SXT-TET-TOB resistance phenotype assessed as time to kill at bactericidal concentration; format: functional; in short: as §2
[6] = system: Staphylococcus aureus; experiment: Bactericidal activity against Staphylococcus aureus isolate 2 with AMC-AMP-CIP-ERY-GEN-LVX-OXA-RIF-TET resistance phenotype assessed as concentration required for >= 3 log10 CFU/ml reduction in viable bacteria in sodium phosphate buffer at pH 7.4 after 1.5 hrs by liquid microdilution assay; format: functional
In short: (§3)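 Clinical multidrug-resistant isolates grown to mid-log in tryptone soy broth and stored frozen. Exponential cells resuspended in 10 mM sodium phosphate buffer, pH 7.4, at 1 × 10^7 CFU/ml; 10 μl incubated with graded peptide concentrations in 100 μl at 37°C for 1.5 h. Plated on tryptone soy agar, CFU read after 24 h at 37°C. Peptide stocks in 20% ethanol.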

[7] = system: Enterococcus faecium; experiment: Antimicrobial activity against Enterococcus faecium isolate 3 with AMP-CIP-CTX-ERY-GEN-LVX-SXT-TEC-VAN resistance phenotype assessed as time to kill at twofold the bactericidal concentration; format: functional, organism-based; in short: as §2
[8] = system: Stenotrophomonas maltophilia; experiment: Bactericidal activity against Stenotrophomonas maltophilia isolate 2 with AMK-CIP-CTX-IPM-MEM-SAM-TZP resistance phenotype assessed as concentration required for >= 3 log10 CFU/ml reduction in viable bacteria in 20% heat-inactivated human serum after 1.5 hrs by liquid microdilution assay; format: functional; in short: as §1
[9] = system: Staphylococcus aureus; experiment: Bactericidal activity against Staphylococcus aureus isolate 1 with AMC-AMP-CIP-ERY-GEN-OXA-RIF resistance phenotype assessed as concentration required for >= 3 log10 CFU/ml reduction in viable bacteria in 20% heat-inactivated human serum after 1.5 hrs by liquid microdilution assay; format: functional; in short: as §1
[10] = system: Enterococcus faecium; experiment: (§4) Bactericidal activity against Enterococcus faecium isolate 3 with AMP-CIP-CTX-ERY-GEN-LVX-SXT-TEC-VAN resistance phenotype assessed as concentration required for >= 3 log10 CFU/ml reduction in viable bacteria in sodium phosphate buffer at pH 7.4 after 1.5 hrs by liquid microdilution assay; format: functional; in short: as §3
[11] = system: Pseudomonas aeruginosa; experiment: Bactericidal activity against Pseudomonas aeruginosa isolate 1 with AMP-CFZ-CIP-CTX-CXM-GEN-LVX-SXT-TET resistance phenotype assessed as concentration required for >= 3 log10 CFU/ml reduction in viable bacteria in 20% heat-inactivated human serum after 1.5 hrs by liquid microdilution assay; format: functional; in short: as §1
[12] = system: Staphylococcus aureus; experiment: Antimicrobial activity against Staphylococcus aureus isolate 1 with AMC-AMP-CIP-ERY-GEN-OXA-RIF resistance phenotype at twofold the bactericidal concentration within 30 mins; format: functional, organism-based; in short: as §2
[13] = system: Stenotrophomonas maltophilia; experiment: Bactericidal activity against Stenotrophomonas maltophilia isolate 2 with AMK-CIP-CTX-IPM-MEM-SAM-TZP resistance phenotype assessed as concentration required for >= 3 log10 CFU/ml reduction in viable bacteria in sodium phosphate buffer at pH 7.4 after 1.5 hrs by liquid microdilution assay; format: functional; in short: as §3
[14] = system: Acinetobacter baumannii; experiment: Bactericidal activity against Acinetobacter baumannii isolate 1 with AMP-AMC-CFZ-CIP-IPM-LVX-PIP-SXT-TET resistance phenotype assessed as concentration required for >= 3 log10 CFU/ml reduction in viable bacteria in sodium phosphate buffer at pH 7.4 after 1.5 hrs by liquid microdilution assay; format: functional; in short: as §3
[15] = system: Staphylococcus aureus; experiment: Bactericidal activity against Staphylococcus aureus isolate 1 with AMC-AMP-CIP-ERY-GEN-OXA-RIF resistance phenotype assessed as concentration required for >= 3 log10 CFU/ml reduction in viable bacteria in sodium phosphate buffer at pH 7.4 after 1.5 hrs by liquid microdilution assay; format: functional; in short: as §3
[16] = system: Acinetobacter baumannii; experiment: Bactericidal activity against Acinetobacter baumannii isolate 2 with AMP-CFZ-CIP-LVX-PIP-SXT resistance phenotype assessed as concentration required for >= 3 log10 CFU/ml reduction in viable bacteria in sodium phosphate buffer at pH 7.4 after 1.5 hrs by liquid microdilution assay; format: functional; in short: as §3
[17] = system: Pseudomonas aeruginosa; experiment: Antimicrobial activity against Pseudomonas aeruginosa isolate 1 with AMP-CFZ-CIP-CTX-CXM-GEN-LVX-SXT-TET resistance phenotype at twofold bactericidal concentration after 10 to 30 mins by time kill assay; format: functional, organism-based; in short: as §2
[18] = system: Pseudomonas aeruginosa; experiment: Bactericidal activity against Pseudomonas aeruginosa isolate 1 with AMP-CFZ-CIP-CTX-CXM-GEN-LVX-SXT-TET resistance phenotype assessed as concentration required for >= 3 log10 CFU/ml reduction in viable bacteria in sodium phosphate buffer at pH 7.4 after 1.5 hrs by liquid microdilution assay; format: functional; in short: as §3
[19] = system: Enterococcus faecium; experiment: as §4, with “isolate 6” for “isolate 3”, “with AMP-AMC-CLI-CRO-CTX-CIP-ERY-GEN-KAN-LVX-SXT-VAN” for “with AMP-CIP-CTX-ERY-GEN-LVX-SXT-TEC-VAN”; format: functional; in short: as §3
[20] = system: Stenotrophomonas maltophilia; experiment: Bactericidal activity against Stenotrophomonas maltophilia isolate 4 with AMK-CAZ-CIP-FEP-IPM-SAM-TZP resistance phenotype assessed as concentration required for >= 3 log10 CFU/ml reduction in viable bacteria in sodium phosphate buffer at pH 7.4 after 1.5 hrs by liquid microdilution assay; format: functional; in short: as §3
[21] = system: Acinetobacter baumannii; experiment: Bactericidal activity against Acinetobacter baumannii isolate 3 with AMP-AMC-CFZ-CIP-IPM-SXT-TET-TOB resistance phenotype assessed as concentration required for >= 3 log10 CFU/ml reduction in viable bacteria in sodium phosphate buffer at pH 7.4 after 1.5 hrs by liquid microdilution assay; format: functional; in short: as §3
[22] = system: Stenotrophomonas maltophilia; experiment: Bactericidal activity against Stenotrophomonas maltophilia isolate 1 with AMK-CIP-CTX-IPM-MEM-SAM-TZP resistance phenotype assessed as concentration required for >= 3 log10 CFU/ml reduction in viable bacteria in sodium phosphate buffer at pH 7.4 after 1.5 hrs by liquid microdilution assay; format: functional; in short: as §3
[23] = system: Staphylococcus aureus; experiment: Bactericidal activity against Staphylococcus aureus isolate 3 with AMC-AMP-CIP-ERY-GEN-LVX-OXA resistance phenotype assessed as concentration required for >= 3 log10 CFU/ml reduction in viable bacteria in sodium phosphate buffer at pH 7.4 after 1.5 hrs by liquid microdilution assay; format: functional; in short: as §3
[24] = system: Pseudomonas aeruginosa; experiment: Bactericidal activity against Pseudomonas aeruginosa isolate 2 with AMP-CFZ-CIP-CTX-CXM-GEN-LVX-IPM-MEM-SXT-TET resistance phenotype assessed as concentration required for >= 3 log10 CFU/ml reduction in viable bacteria in sodium phosphate buffer at pH 7.4 after 1.5 hrs by liquid microdilution assay; format: functional; in short: as §3
[25] = system: Enterococcus faecium; experiment: Bactericidal activity against Enterococcus faecium isolate 5 with AMP-AMC-CIP-CLI-ERY-GEN-KAN-LVX-SXT-TEC-VAN resistance phenotype assessed as concentration required for >= 3 log10 CFU/ml reduction in viable bacteria in sodium phosphate buffer at pH 7.4 after 1.5 hrs by liquid microdilution assay; format: functional; in short: as §3
[26] = system: Pseudomonas aeruginosa; experiment: Bactericidal activity against Pseudomonas aeruginosa isolate 3 with AMP-CFZ-CTX-CIP-GEN-IPM-LVX-SXT-TET-TOB resistance phenotype assessed as concentration required for >= 3 log10 CFU/ml reduction in viable bacteria in sodium phosphate buffer at pH 7.4 after 1.5 hrs by liquid microdilution assay; format: functional; in short: as §3
[27] = system: Enterococcus faecium; experiment: Antimicrobial activity against Enterococcus faecium isolate 3 with AMP-CIP-CTX-ERY-GEN-LVX-SXT-TEC-VAN resistance phenotype assessed as time to kill at bactericidal concentration; format: functional; in short: as §2

Substance	Activity [1]	Activity [2]	Activity [3]	Time [4]	Time [5]	Activity [6]	Activity [7]	Activity [8]	Activity [9]	Activity [10]	Activity [11]	Activity [12]	Activity [13]	Activity [14]	Activity [15]	Activity [16]	Activity [17]	Activity [18]	Activity [19]	Activity [20]	further results
H-IIGPVLGLVGSALGGLLKKI-NH2 [BOMBININ H2]	128 µM	inactive	64 µM	2 min	2 min	16 µM	inactive	128 µM	64 µM	4 µM	128 µM	inactive	4 µM	8 µM	16 µM	4 µM	Active	16 µM	4 µM	16 µM	Activity [21]: 8 µM; Activity [22]: 4 µM; Activity [23]: 8 µM; Activity [24]: 16 µM; Activity [25]: 8 µM; Activity [26]: 8 µM; Time [27]: 5 min
H-LLPIVGNLLKSLL-NH2	192 µM	inactive	48 µM	2 min	>=30 min	48 µM	inactive	192 µM	96 µM	12 µM	192 µM	Active	3 µM	24 µM	48 µM	6 µM	Active	48 µM	12 µM	48 µM	Activity [21]: 6 µM; Activity [22]: 24 µM; Activity [23]: 12 µM; Activity [24]: 48 µM; Activity [25]: 12 µM; Activity [26]: 48 µM; Time [27]: 5 min
